The test system of data set [1] is NS3 protease. Particulars: compared with bilirubin; cited from earlier work.
The subject of data set [2] is HCV replicon (Huh 5.15NS, sub-genomic HCV RNA genotype 1b). The data set can be described thus: HCV RNA replication in replicon cells, real-time RT-PCR. Particulars: Hepatitis C virus, GETYPE1B, read-out: inhibition in replicon assays. It is filed as cell-based. In short, it runs like this:
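Huh 5.15NS cells carrying subgenomic genotype 1b HCV RNA were seeded, left to attach overnight and treated in log phase for 48 h with compound (DMSO stock diluted into medium) or vehicle. Total RNA was extracted with Trizol and DNase-treated, then HCV RNA was measured by SYBR green real-time RT-PCR using ΔCT against GAPDH. EC50 came from sigmoidal regression, with 3–5 determinations per point and a known NS3-4A inhibitor as positive control.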

The test system of data set [3] is Huh 5.15 replicon cells. Kind of data set: MTT assay of cellular viability and proliferation. It is filed as cell-based, human. In short, it runs like this: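 Replicon cells were seeded semi-confluent, attached overnight, then given compound at 10 or 20 μM or vehicle, in triplicate or quadruplicate. MTT was added at 24 and 48 h and absorbance read at 570 nm. Blanks containing vehicle plus compound were subtracted, and viable cells were expressed relative to vehicle controls.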

The target of data set [4] is HCV NS3-4A protease genotype 1B (Hepatitis C virus genotype 1b, UniProt P26663). Kind of data set: Recombinant NS3-4A protease FRET assay. The conditions noted are these: compared with biliverdin. Format: biochemical.
Data set [5] deals with NS3-4A protease V36M mutant (Hepatitis C virus genotype 1b, UniProt P26663, V1062M). Kind of data set: Mutant recombinant NS3-4A protease fluorometric assay, V36M. Format: biochemical, HCV. The conditions noted are these: V36M vs WT. In short, it runs like this:
(§1)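 Recombinant wild-type and mutant NS3-4A proteases were run side by side in a SensoLyte FRET assay across a range of compound concentrations. Excitation/emission of 591/622, 490/520 or 340/490 nm was chosen empirically for each compound, and parallel compound-only wells corrected for autofluorescence. Compound came from DMSO stock diluted into assay buffer, with vehicle controls.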

In data set [6] the target is NS3-4A protease T54A mutant (Hepatitis C virus genotype 1b, UniProt P26663, T1080A). The data set can be described thus: Mutant recombinant NS3-4A protease fluorometric assay, T54A. It is filed as biochemical, HCV. Particulars: T54A vs WT. In short, it runs like this:
as §1

The target in data set [7] is NS3-4A protease A156T mutant (Hepatitis C virus genotype 1b, UniProt P26663, A1182T). Kind of data set: Mutant recombinant NS3-4A protease fluorometric assay, A156T. Format: biochemical, HCV. The conditions noted are these: A156T vs WT. In short, it runs like this:
as §1

Data set [8] concerns HCV proteins NS3-4A and core. Kind of data set: Western blot for HCV proteins in infected Huh 7.5 cells and Huh 5.15NS replicons. Format: cell-based. The conditions noted are these: MPP 10 µM; J6/JFH infected Huh 7.5 cells 48 hrs, Huh 5.15NS replicons 24 hrs. The procedure, abridged:
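Cells in log phase were treated with compound, then lysed. HCV proteins were detected by Western blot with anti-NS3-4A antibodies and enhanced chemiluminescence.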

The test system of data set [9] is NS3 protease. Particulars: less effective for genotype 3; cited from earlier work.

For the compound `C=CC1=C(C)/C(=C/C2=NC(=C\c3[nH]c(/C=C4\NC(=O)C(C)=C4C=C)c(C)c3CCC(=O)O)/C(CCC(=O)O)=C2C)NC1=O` [BV, biliverdin], in data set [1], the “IC50 for NS3 protease, fold less than BR” value is recorded as 30 fold.

Take `CC(C)(C)OC(=O)N[C@H]1CCCCC/C=C\[C@@H]2C[C@@]2(C(=O)NS(=O)(=O)C2CC2)NC(=O)[C@@H]2C[C@@H](OC(=O)N3Cc4cccc(F)c4C3)CN2C1=O` [Danoprevir, reference compound]: the inhibition at 0.01 µM in data set [2] lay within 80 to 90%. In addition, in data set [3] (24 or 48 hrs, concentrations equivalent or in excess of EC50), the “effects on viable cells” value is reported as “little if any effects”.

As to `C=CC1=C(C)c2cc3[n-]c(cc4[n-]c(cc5nc(cc1n2)C(C)=C5C=C)c(C)c4CCC(=O)O)c(CCC(=O)O)c3C.[Fe+2]` [FePP, Iron protoporphyrin], the “reduction of viable cells” value in data set [3] (10 or 20 μM, by 48 hrs) is 12–19%.

Consider `C=CC1=C(C)C2=Cc3c(C=C)c(C)c4[n]3[Zn][n]3c(c(C)c(CCC(=O)O)c3=CC3=NC(=C4)C(C)=C3CCC(=O)O)=CC1=N2` [ZnPP, Zn protoporphyrin], for which the “Ki, fold stronger than biliverdin” value in data set [4] is 10–20 fold. In addition, in data set [3] (10 or 20 μM, 24 and 48 hrs intervals), the “reduction of the amount of viable cells” value is 40–50%. In addition, the “inhibition of mutant protease compared to wild-type enzyme” value in [5], in data set [6] and in data set [7] was “same fidelity as the wild-type enzyme” each time. Also, the “expression of HCV proteins NS3-4A and core (Western blot)” value in [8] is on record as “decreased expression”.

In the case of `C=C[C@@H]1C[C@]1(NC(=O)[C@@H]1C[C@@H]2CN1C(=O)[C@H](C(C)(C)C)NC(=O)O[C@@H]1C[C@H]1CCCCCc1nc3ccc(OC)cc3nc1O2)C(=O)NS(=O)(=O)C1CC1` [grazoprevir], in data set [9], the “difference in Ki, genotype 3 as compared to genotype 1” value is on record as 90 fold.
